Measured values as given in ChEMBL document CHEMBL1127826, “Inhibitors of acyl-CoA:cholesterol acyltransferase (ACAT). 7. Development of a series of substituted N-phenyl-N'-[(1-phenylcyclopentyl)methyl]ureas with enhanced hypocholesterolemic activity” (J Med Chem, 1994).

Tests used:
[1] = Solubility at pH 4.0; assay type: physicochemical; settings: buffer
Rattus norvegicus [2] = organism: Rattus norvegicus; test: Percent change in total cholesterol in peanut oil (5.5%) - cholic acid (0.3%) - Cholesterol (1.5%) fed rates after a single dose; assay type: functional
Summary of the method: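 Male Sprague-Dawley rats (200-225 g), n=5-7/group, given a single oral dose at 4 p.m. as a suspension in 1.5% CMC/0.2% Tween-20 in water (50 mg/kg); controls received vehicle alone. The rats then had free access to chow with peanut oil, cholesterol and cholic acid. At 8 a.m. next day they were bled by cardiac puncture under ether, and serum total cholesterol was measured as % change versus controls (unpaired two-tailed t-test).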

Rattus norvegicus [3] = test: Compound was evaluated for % reduction in plasma cholesterol in cholesterol fed rats at a dose of 25 mg/kg; assay type: functional
Summary of the method: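 Male Sprague-Dawley rats on a cholesterol-enriched diet. Dosing was either by gavage as a suspension in 1.5% carboxymethylcellulose/0.2% Tween-20 in water or in oleic acid, or given as a diet admixture. Result is % reduction in plasma cholesterol versus untreated controls given the same mode and vehicle. Significance threshold p < 0.05.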

[4] = Solubility at pH 7.4; assay type: physicochemical; settings: buffer
[5] = Compound was evaluated for the distribution coefficient at pH 7.4; assay type: physicochemical; settings: octanol/water
[6] = Solubility at 0.1 N HCl; assay type: physicochemical; settings: read-out: S
Rattus norvegicus [7] = test: Compound was evaluated in experiment 2 for Change in total cholesterol at 1 (mg/kg) dose; N/C denotes 'No change'; assay type: functional, organism-based
Summary of the method: (§1)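 Chronic model in male Sprague-Dawley rats (200-225 g). Rats were fed chow with peanut oil 5.5%, cholesterol 1.5% and cholic acid ad libitum for 2 weeks. Test article was given by gavage once daily (morning) in the second week, as a CMC/Tween aqueous suspension. Blood was taken by cardiac puncture under ether 24 h after the last dose. Plasma total, HDL and nonHDL cholesterol were measured with an Abbott VP analyzer using dextran sulfate precipitation, reported as mg/dL and % change from control. Controls were cholesterol-fed rats and rats switched to chow in week 2.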

Rattus norvegicus [8] = test: Compound was evaluated in experiment 2 for change in non High density lipoprotein at the doses at 1 (mg/kg) dose; assay type: functional, organism-based; summary of the method: as §1

Row | solubility [1] | solubility [4] | logD [5] | solubility [6] | SMILES | Delta TC (Rattus norvegicus [2]) | Reduction (Rattus norvegicus [3]) | Change TC (Rattus norvegicus [7]) | Change non HDL-C (Rattus norvegicus [8])
1 | < 1 µg/mL | < 1 µg/mL | 5.16 | < 1 µg/mL | CC(C)c1cccc(C(C)C)c1NC(=O)NCC1(c2ccccc2)CCCC1 | -38% | 59% | – | –
2 | – | – | – | – | CC(C)c1cccc(C(C)C)c1NC(=O)NCC1(c2cccc(CN(C)C)c2)CCCC1 | – | – | No change | No change
